One may read the MIC as the lowest concentration that inhibits growth of the organism. A high value points to a need for much substance.

Consider 7 compounds from ChEMBL document CHEMBL5532760, “Synergy between the clavanins as a weapon against multidrug-resistant Enterobacter cloacae” (2024).

Assay [1] concerns Enterobacter cloacae. Description: Antibacterial activity against Enterobacter cloacae 0136 at pH 5.5 incubated for 18 to 20 hrs by broth microdilution method. The format is functional. To be noted: time 18-20 hrs. In short, it runs like this: (§1)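 E. cloacae AR#0136 grown at 37 °C with shaking at 234 rpm to mid-log (OD600 0.4–0.6) in MHB. For pH 5.5 the medium was adjusted with 0.1 M HCl before autoclaving; the pH 7.4 medium was not adjusted. Peptides were twofold serially diluted; final inoculum 5×10^5 CFU/mL; 37 °C for 18–20 h. MIC taken as the lowest concentration with no visible growth.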
For orientation: Dilution methods test growth across graded concentrations, often in twofold steps.

Assay [2] relates to Enterobacter cloacae. Description: Antibacterial activity against Enterobacter cloacae 0136 at pH 7.4 incubated for 18 to 20 hrs by broth microdilution method. It is filed as functional. To be noted: time 18-20 hrs. In short, it runs like this: as §1

≈ marks a conversion by molar mass, not a printed value. Where “and” joins values, the source holds several entries; their conditions need not be identical. Equal entries are not always repeated. Where a SMILES comes first, the peptide text is derived from it. [ ]: non-standard residue; d: D form. Dopa = N[C@@H](Cc1ccc(O)c(O)c1)C(=O)O

As for `CC[C@H](C)[C@H](NC(=O)[C@H](CCCNC(=N)N)NC(=O)CNC(=O)[C@H](CC(C)C)NC(=O)[C@H](CC(C)C)NC(=O)[C@H](CCCCN)NC(=O)[C@H](Cc1ccccc1)NC(=O)[C@H](C)N)C(=O)N[C@H](C(=O)N[C@@H](Cc1cnc[nH]1)C(=O)N[C@@H](Cc1cnc[nH]1)C(=O)N[C@H](C(=O)NCC(=O)N[C@@H](CC(N)=O)C(=O)N[C@@H](Cc1ccccc1)C(=O)N[C@H](C(=O)N[C@@H](Cc1ccc(O)c(O)c1)C(=O)NCC(=O)N[C@@H](Cc1ccccc1)C(=O)N[C@@H](CO)C(=O)N[C@@H](Cc1cnc[nH]1)C(=O)N[C@H](C(=O)N[C@@H](Cc1ccccc1)C(=O)O)C(C)C)C(C)C)C(C)C)[C@@H](C)CC` (H-AFKLLGRIIHHVGNFV[Dopa]GFSHVF-OH), the MIC with Enterobacter cloacae [1] was 8 µM and 23 µg/mL; in the assay on Enterobacter cloacae [2], > 128 µM and 371 µg/mL.
For H-VFQFLGRIIHHVGNFVHGFSHVF-NH2, the MIC against Enterobacter cloacae [1] is 128 µM and 344 µg/mL; against Enterobacter cloacae [2], > 128 µM and 344 µg/mL.
On to H-LFKLLGKIIHHVGNFVHGFSHVF-NH2, for which the MIC in the assay with Enterobacter cloacae [1] is 8 µM and 23 µg/mL; against Enterobacter cloacae [2], > 128 µM and 368 µg/mL.
Take H-GIGKFLHSAKKFGKAFVGEIMNS-NH2: the MIC was 4 µM and 4.9 µg/mL against Enterobacter cloacae [1]; 4 µM and 4.9 µg/mL against Enterobacter cloacae [2].
Regarding H-VFQFLGKIIHHVGNFVHGFSHVF-NH2, the MIC in the assay with Enterobacter cloacae [1] was > 128 µM and 341 µg/mL; against Enterobacter cloacae [2], > 128 µM and 341 µg/mL.
As for H-FLRFIGSVIHGIGHLVHHIGVAL-NH2, the minimal inhibitory concentration (MIC) in the assay with Enterobacter cloacae [1] is 11 µg/mL; with Enterobacter cloacae [2], 348 µg/mL.
As for `CC[C@H](C)[C@H](NC(=O)[C@H](CCCCN)NC(=O)CNC(=O)[C@H](CC(C)C)NC(=O)[C@H](CC(C)C)NC(=O)[C@H](Cc1cnc[nH]1)NC(=O)[C@H](Cc1ccccc1)NC(=O)[C@@H](N)C(C)C)C(=O)N[C@H](C(=O)N[C@@H](Cc1cnc[nH]1)C(=O)N[C@@H](Cc1cnc[nH]1)C(=O)N[C@H](C(=O)NCC(=O)N[C@@H](CC(N)=O)C(=O)N[C@@H](Cc1ccccc1)C(=O)N[C@H](C(=O)N[C@@H](Cc1ccc(O)c(O)c1)C(=O)NCC(=O)N[C@@H](Cc1ccccc1)C(=O)N[C@@H](CO)C(=O)N[C@@H](Cc1cnc[nH]1)C(=O)N[C@H](C(=O)N[C@@H](Cc1ccccc1)C(=O)O)C(C)C)C(C)C)C(C)C)[C@@H](C)CC`, the MIC in the assay with Enterobacter cloacae [1] was 46 µg/mL (≈ 17.1 µM); against Enterobacter cloacae [2], > 128 µM and 372 µg/mL.
